# Source: PubChem BioAssay (several laboratories)
# CR mimetic SO – lowers age-related superoxide in aged yeast cells; AID 2690; superoxide response (% of plate mean), % at 10 µM; actives 0.18% (n = 330,000); S. cerevisiae aged cells, superoxide DHE fluorescence; stronger effect = lower value;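 active means superoxide response under a set limit, about three screen SD below normal, cut at about 65% in these data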;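 further: yeast aged for seven days with compound at 30 °C before DHE staining; 100% = average MFI of all compound-treated wells on the plate with controls excluded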
# HIF act – HIF pathway transcriptional activation; U2OS HRE-luciferase reporter, luminescence; normalized: DMSO 0%, desferrioxamine 100%; activation, % at 7.5 µM (by protocol); actives 0.32% (n = 300,000);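 active means mean activation of at least 10% of the iron chelator positive control signal, with at least half of replicates also reaching 10%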
# AI-2 QS mod – modulators of Vibrio harveyi AI-2 quorum sensing system. actives 0.4% (n = 300,000). activity change, % at 7.5 µM. AID 2094. Vibrio harveyi JMH597 AI-2 luminescence/OD600 ratio, 9 h; stronger effect = lower value; strain lacks LuxN and CqsS sensors; 0 = neutral-control median; in the data active means activity change below about -75%, passing the limit was not always enough;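 further: luminescence divided by OD600 gain over 9 h not by final OD600 alone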
# V-ATPase pH – regulators of yeast V-ATPase proton transport; S. cerevisiae, pHLuorin cytosolic pH fluorescence; response, % at 10 µM; actives 0.37% (n = 350,000); AID 504577; in the data active means response mostly above about 7.3%, no sharp cut-off; inactive means mostly below about 5.4%; further: actives read high
# T cruzi inh – blocks replication of Trypanosoma cruzi; AID 1885; actives 1.4% (n = 300,000); T. cruzi beta-gal in NIH3T3, luminescence, 90 h; inhibition, % (concentration not given with the values);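 active means mean inhibition across valid replicates above about 55%, limit read from the data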;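 further: signal also drops with host cell toxicity which is not excluded here; 0% = plate median of DMSO wells and 100% = zero luminescence signal; higher percent means less beta-gal luminescence so fewer parasites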
#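 System – NIH/3T3 host cells with β-galactosidase reporter T. cruzi · Doses – single 50 nL compound addition per well in DMSO · Reagent – 5000 T. cruzi trypomastigotes/well · Medium – Low-serum DMEM with 2% FBS · Timing – ≥90 h infection period, 3 h prior cell attachment · Evaluation – parasite load inhibition, % · Technique – GalScreen luminescence, 60 min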
# CendR NRP1 mod – NRP-1/CendR interaction modulation. O14786. actives 0.85% (n = 360,000). FAM-RPARPAR peptide binding to NRP-1, fluorescence polarization. inhibition, % at 25 µM;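 active means inhibition or corrected inhibition above about 18%, plus a signal ratio from 0.5 to 1.5, limit read from the data, passing the limit was not always enough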
# Target sequence (O14786 whole entry, looked up): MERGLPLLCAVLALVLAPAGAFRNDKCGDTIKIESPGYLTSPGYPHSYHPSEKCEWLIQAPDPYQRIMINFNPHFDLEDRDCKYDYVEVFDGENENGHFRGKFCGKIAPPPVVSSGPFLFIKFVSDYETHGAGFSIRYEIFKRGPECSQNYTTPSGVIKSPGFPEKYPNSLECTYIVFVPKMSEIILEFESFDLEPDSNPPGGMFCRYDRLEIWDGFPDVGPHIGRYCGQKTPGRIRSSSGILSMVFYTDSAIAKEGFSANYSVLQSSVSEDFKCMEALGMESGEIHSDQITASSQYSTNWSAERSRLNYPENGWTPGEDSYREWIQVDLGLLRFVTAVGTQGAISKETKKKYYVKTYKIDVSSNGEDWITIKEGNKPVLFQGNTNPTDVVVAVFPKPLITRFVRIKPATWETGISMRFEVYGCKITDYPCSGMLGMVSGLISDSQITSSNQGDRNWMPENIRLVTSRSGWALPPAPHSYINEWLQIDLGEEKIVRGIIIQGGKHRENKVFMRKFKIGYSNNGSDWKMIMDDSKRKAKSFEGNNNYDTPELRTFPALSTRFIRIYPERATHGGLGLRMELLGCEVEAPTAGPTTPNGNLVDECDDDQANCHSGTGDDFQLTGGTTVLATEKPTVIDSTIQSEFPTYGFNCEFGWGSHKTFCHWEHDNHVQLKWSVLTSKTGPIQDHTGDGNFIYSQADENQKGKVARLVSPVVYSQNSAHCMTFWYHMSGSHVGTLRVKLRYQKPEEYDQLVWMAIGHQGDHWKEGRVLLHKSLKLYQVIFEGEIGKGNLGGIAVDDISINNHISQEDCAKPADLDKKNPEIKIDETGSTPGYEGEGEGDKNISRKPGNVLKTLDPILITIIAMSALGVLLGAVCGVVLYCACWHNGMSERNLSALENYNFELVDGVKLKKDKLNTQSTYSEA
# V-ATPase pH SP – regulators of yeast V-ATPase proton transport. shares compounds with V-ATPase pH. S. cerevisiae pHLuorin cytosolic pH. response, % at 10 µM. actives 2% (n = 980). AID 602197; in the data active means response above about 24%;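 further: plate controls were vehicle wells for no effect and positive control wells for full effect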
# An asterisk follows results filed as active; . = not tested or not shown. Most compounds without a hit are left out; they make up all but 3% or so of the library.
SMILES,CR mimetic SO,HIF act,AI-2 QS mod,V-ATPase pH,T cruzi inh,CendR NRP1 mod,V-ATPase pH SP
C=CCOC(=O)C1=C[C@H](C2CCCCC2)C[C@H](OCc2ccc(CO)cc2)O1,.,1,5,0,9,-9,.
O=C1c2cccnc2C(=O)N1CO,108,0,16,1,-16,-9,.
CCOC(=O)Cc1nc2ccccc2[nH]1,77,1,17,3,16,-10,-5
COc1ccc(N=C2NC(=O)CS2)c([N+](=O)[O-])c1,102,0,22,-2,2,-4,.
Clc1cccc(CN2CCCCCC2)c1Cl,106,-1,-6,4,-17,-8,.
CCOc1ccc(/C=C/C(=O)N(CC)CC(=O)Nc2ccc3c(c2)OCCO3)cc1OC,79,0,37,2,-4,-16,.
CCOc1cc(/C=N/NC(=O)c2cccc(S(=O)(=O)N3CCCC3)c2)ccc1OCC(=O)N(C)C,108,0,-2,19*,-7,7,-3
O=C(Nc1cc2c(cc1Br)OCCCO2)c1cccnc1,99,1,17,9.4*,-22,7,6
COc1ccc(-c2nc(NC(=O)c3c(C)noc3C)sc2C)cc1,.,.,.,1,.,14,.
COc1cccc(C(=O)N(Cc2nc(-c3cccc(C)c3)no2)C(C)C)c1OC,82,0,-4,0,11,4,.
O=C(O)c1ccc(N/N=C/c2ccncc2)cc1,88,1,15,-4,-1,-11,.
Cc1cc(OCCCC(=O)NC2=NCCS2)ccc1Cl,100,1,-1,9.5*,-7,-12,-2
CCOC(=O)c1c(C)[nH]c(C)c1C(=O)COC(=O)/C=C/c1ccc(OC(F)F)cc1,90,0,8,10*,14,-11,4
COc1ccc(OCCNC2CCCC2)cc1,104,0,26,2,11,-2,.
Fc1ccccc1/C=N/Nc1nn[nH]n1,90,0,30,2,4,-7,.
O=C(N/N=C/c1ccc(O)c(O)c1)c1cccc(S(=O)(=O)N2CCCCC2)c1,87,0,.,-2,-17,-7,.
Cc1nn(CC2CC2)c(=O)n1-c1ccc(Cl)cc1,107,0,6,-1,1,14,1
CCOc1cc2c(C#N)c(N3CCCC3)nc(N)c2c(N)n1,99,-1,1,-1,-3,4,.
O=C(NC(=S)NCc1cccnc1)c1ccccc1F,103,0,3,10,1,-3,.
C=CCOCCN1C(=O)C2C(c3ccccc3)C=CC(c3ccccc3)C2C1=O (centres undefined),103,0,-9,-1,5,1,.
O=C(CCCC(=O)N(c1ccc(F)cc1)C(C(=O)NC1CCCC1)c1ccc(O)cc1)Nc1ccccn1 (centres undefined),102,0,0,11*,7,0,1
O=C1CCC/C(=N\NC(=O)c2ccc(NS(=O)(=O)c3ccc(Br)cc3)cc2)C1,89,0,36,14*,8,-11,-2
Cc1ccc(S(=O)(=O)O/N=C2\CCCc3ccccc32)cc1,104,-2,26,12*,-7,-15,-2
O=C(/C=C/c1ccco1)Nc1ccc2c(c1)OCO2,98,5,-14,-1,-2,-22,.
COc1ccc(-c2csc(NC(=O)CN3C(=O)C4CCCCC4C3=O)n2)cc1OC (centres undefined),112,0,28,1,1,9,.
SMILES,CR mimetic SO,HIF act,AI-2 QS mod,V-ATPase pH,T cruzi inh,CendR NRP1 mod,V-ATPase pH SP
Cc1cc(C)c2cccc(N)c2n1,111,0,7,31*,-6,7,0
Cc1ccc(C)c(NC(=S)NNC(=O)c2csc3c2CCCC3)c1,100,0,27,10,12,10,.
Cc1ccc(C(=O)CCC(=O)NC2=NCCS2)cc1,82,.,.,2,.,-8,-2
O=[N+]([O-])c1ccc(CSc2nnc(-c3cccnc3)o2)cc1,96,0,-59,-2,-18,0,.
COc1ccc(Cl)cc1NS(=O)(=O)c1cccc(C(=O)NC2CCN(Cc3ccccc3)CC2)c1,.,.,.,-2,.,-19,.
CCOC(=O)c1c(C)nc2ccccc2c1C,100,0,13,-3,-7,7,1
CCOc1ccc(CCNC(=O)COC(=O)c2ccc(S(C)(=O)=O)cc2)cc1OCC,86,0,-1,15*,-5,-4,0
COc1cccc(C(=O)NC(C)C(c2cccs2)N2CCOCC2)c1 (centres undefined),79,0,4,1,1,1,.
OC(CCc1ccncc1)c1ccccc1 (centres undefined),104,0,10,2,-12,-3,.
O=C(COc1ccc(Br)cc1Br)NC(=O)NC1CCCC1,99,-38,26,-1,16,6,.
CCCCN1C(=O)C(CC(=O)NCC2CCCCC2)CC(C(=O)N(C(C)C)C(C)C)=C1C (centres undefined),.,.,.,-1,.,3,.
CN(C)c1cc(C(F)(F)F)nc(-c2ccccn2)n1,102,-1,-3,-5,-8,2,.
O=C(NCC(c1cccs1)N1CCOCC1)c1cccc([N+](=O)[O-])c1 (centres undefined),102,-1,19,53*,-23,-8,-3
O=C(CSc1nc2ncccc2[nH]1)Nc1ccccc1-c1ccccc1,85,.,33,-1,-2,2,.
C[C@@H]1CN([C@@H](C)CO)S(=O)(=O)c2ccc(Br)cc2O[C@@H]1CN(C)C(=O)c1ccncc1,.,.,.,5.2*,.,-6,-1
Cn1nc(C(=O)N2CCN(c3ccc(Cl)cc3)CC2)c2c1-c1ccccc1S(=O)(=O)C2,117,1,16,8.6*,2,-2,-6
CCOc1cc(N2CCOCC2)c(OCC)cc1NC(=O)[C@H](C)N1C(=O)C2CC=CCC2C1=O (some centres undefined),100,0,12,-1,9,-11,.
CCOC(=O)c1nc2ccccc2c(C)c1C,102,1,-1,4,3,2,2
COc1ccc(CCC(N)=O)cc1OC,102,0,18,0,1,4,.
O=C(c1cccs1)N1CCC(c2nc3c(nnn3Cc3ccccc3)c(=O)[nH]2)CC1,110,0,8,-4,-6,1,.
O=C(O)CC(CNS(=O)(=O)c1ccccc1)c1ccccc1 (centres undefined),91,0,30,7.1*,7,-2,-2
CC1=NOC(=O)/C1=C/c1ccc2c(c1)OCO2,82,-1,11,11*,1,-37,-31
COc1ccc(Nc2nc(-c3cccnc3)cs2)c(OC)c1,100,1,-6,9.1*,0,8,3
COCCN(C(=O)COC(=O)CCn1c(C)csc1=O)c1c(N)n(Cc2ccccc2)c(=O)[nH]c1=O,122,1,6,15*,-8,0,2
